ChEMBL document CHEMBL1149590, “Synthesis and evaluation of homo-bivalent GnRHR ligands” (Bioorg Med Chem, 2007)

Columns and labels:
[1] = biological target: T1, Gonadotropin-releasing hormone receptor (Homo sapiens, UniProt P30968); assay: Antagonist activity at human GnRHR expressed in CHO cells after 30 mins by luciferase reporter gene assay; format: functional, cell-based
T1 sequence (P30968 whole entry): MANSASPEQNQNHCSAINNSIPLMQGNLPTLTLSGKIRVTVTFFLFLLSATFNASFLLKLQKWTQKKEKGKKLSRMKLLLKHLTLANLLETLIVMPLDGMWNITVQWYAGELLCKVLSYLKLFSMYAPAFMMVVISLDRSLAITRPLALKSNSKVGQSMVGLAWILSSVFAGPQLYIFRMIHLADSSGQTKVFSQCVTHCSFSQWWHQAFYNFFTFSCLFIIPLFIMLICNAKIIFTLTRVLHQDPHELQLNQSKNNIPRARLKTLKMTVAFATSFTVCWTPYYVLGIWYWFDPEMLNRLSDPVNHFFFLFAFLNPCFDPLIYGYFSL

[2] = biological target: T2, Gonadotropin-releasing hormone receptor (Homo sapiens) (UniProt P30968); assay: Displacement of [125I]triptorelin from human GnRHR expressed in CHO cells at 1 uM; format: cell-based
T2 sequence (whole entry): T1 sequence (P30968 whole entry)
Procedure, shortened: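 Single-point displacement at 1 μM test compound. CHO membranes bearing wild-type human GnRHR (20 µg protein) incubated 45 min at 22 °C with [125I]triptorelin (30,000 cpm) in Tris-HCl pH 7.4 containing MgCl2 and BSA. Nonspecific binding taken with 1 µM ganirelix, total binding with buffer. Bound radioligand recovered by filtration and gamma-counted; percent displacement reported.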

[3] = biological target: T1, Gonadotropin-releasing hormone receptor; assay: Displacement of [125I]triptorelin from human GnRHR expressed in CHO cells; format: cell-based
Procedure, shortened: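 Membranes from CHO cells expressing wild-type human GnRHR (20 µg protein) incubated with [125I]triptorelin (30,000 cpm) and five competitor concentrations in 50 mM Tris-HCl pH 7.4, 2 mM MgCl2, 0.1% BSA, 45 min at 22 °C. Nonspecific binding defined with 1 µM ganirelix. Filtration, gamma counting. Ki from IC50 via Cheng-Prusoff (Kd 1.1 nM); at least three experiments in duplicate.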

## CCOC(=O)c1cn(Cc2c(F)cccc2F)c2nc(-c3ccc(NC(=O)NCc4cn(CCOCCOCCOCCN=[N+]=[N-])nn4)cc3)c(CN(C)Cc3ccccc3)n2c1=O
[1]
  IC50: 3020 nM
[2]
  Activity: 84%

## CCOC(=O)c1cn(Cc2c(F)cccc2F)c2nc(-c3ccc(NC(=O)NCc4cn(CCOCCOCCOCCOCCn5cc(CNC(=O)Nc6ccc(-c7nc8n(Cc9c(F)cccc9F)cc(C(=O)OCC)c(=O)n8c7CN(C)Cc7ccccc7)cc6)nn5)nn4)cc3)c(CN(C)Cc3ccccc3)n2c1=O
[1]
  IC50: 1350 nM
[2]
  Activity: 89%

## CCNC(=O)Nc1ccc(-c2nc3n(Cc4c(F)cccc4F)cc(C(=O)OCC)c(=O)n3c2CN(CC(=O)NCc2cn(CCOCCN=[N+]=[N-])nn2)Cc2ccccc2)cc1
[1]
  IC50: 525 nM
[2]
  Activity: 66%

## C#CCNC(=O)Nc1ccc(-c2nc3n(Cc4c(F)cccc4F)cc(C(=O)OCC)c(=O)n3c2CN(C)Cc2ccccc2)cc1
[1]
  IC50: 676 nM
[2]
  Activity: 98%
[3]
  Ki: 1.35 nM

## CCNC(=O)Nc1ccc(-c2nc3n(Cc4c(F)cccc4F)cc(C(=O)OCC)c(=O)n3c2CN(CC(=O)NCc2cn(CCOCCOCCOCCn3cc(CNC(=O)CN(Cc4ccccc4)Cc4c(-c5ccc(NC(=O)NCC)cc5)nc5n(Cc6c(F)cccc6F)cc(C(=O)OCC)c(=O)n45)nn3)nn2)Cc2ccccc2)cc1
[1]
  IC50: 1320 nM
[2]
  Activity: 71%
[3]
  Ki: 69.2 nM

## CCOC(=O)c1cn(Cc2c(F)cccc2F)c2nc(-c3ccc(NC(=O)NCc4cn(CCOCCOCCOCCOCCN=[N+]=[N-])nn4)cc3)c(CN(C)Cc3ccccc3)n2c1=O
[1]
  IC50: 676 nM
[2]
  Activity: 90%

## CCNC(=O)Nc1ccc(-c2nc3n(Cc4c(F)cccc4F)cc(C(=O)OCC)c(=O)n3c2CN(CC(=O)NCc2cn(CCOCCOCCOCCN=[N+]=[N-])nn2)Cc2ccccc2)cc1
[1]
  IC50: 724 nM
[2]
  Activity: 76%

## CCNC(=O)Nc1ccc(-c2nc3n(Cc4c(F)cccc4F)cc(C(=O)NCc4cn(CCN=[N+]=[N-])nn4)c(=O)n3c2CN(C)Cc2ccccc2)cc1
[1]
  IC50: > 10000 nM
[2]
  Activity: 78%

## CCOC(=O)c1cn(Cc2c(F)cccc2F)c2nc(-c3ccc(NC(=O)NCc4cn(CCOCCOCCn5cc(CNC(=O)Nc6ccc(-c7nc8n(Cc9c(F)cccc9F)cc(C(=O)OCC)c(=O)n8c7CN(C)Cc7ccccc7)cc6)nn5)nn4)cc3)c(CN(C)Cc3ccccc3)n2c1=O
[1]
  IC50: 955 nM
[2]
  Activity: 94%
[3]
  Ki: 23.4 nM

## CCNC(=O)Nc1ccc(-c2nc3n(Cc4c(F)cccc4F)cc(C(=O)OCC)c(=O)n3c2CN(CC(=O)NCc2cn(CCn3cc(CNC(=O)CN(Cc4ccccc4)Cc4c(-c5ccc(NC(=O)NCC)cc5)nc5n(Cc6c(F)cccc6F)cc(C(=O)OCC)c(=O)n45)nn3)nn2)Cc2ccccc2)cc1
[1]
  IC50: 1910 nM
[2]
  Activity: 65%

## CCNC(=O)Nc1ccc(-c2nc3n(Cc4c(F)cccc4F)cc(C(=O)OCC)c(=O)n3c2CN(CC(=O)NCc2cn(CCOCCOCCN=[N+]=[N-])nn2)Cc2ccccc2)cc1
[1]
  IC50: 468 nM
[2]
  Activity: 83%

## CCOC(=O)c1cn(Cc2c(F)cccc2F)c2nc(-c3ccc(NC(=O)NCc4cn(CCOCCn5cc(CNC(=O)Nc6ccc(-c7nc8n(Cc9c(F)cccc9F)cc(C(=O)OCC)c(=O)n8c7CN(C)Cc7ccccc7)cc6)nn5)nn4)cc3)c(CN(C)Cc3ccccc3)n2c1=O
[1]
  IC50: 3160 nM
[2]
  Activity: 88%

## CCNC(=O)Nc1ccc(-c2nc3n(Cc4c(F)cccc4F)cc(C(=O)NCc4cn(CCOCCn5cc(CNC(=O)c6cn(Cc7c(F)cccc7F)c7nc(-c8ccc(NC(=O)NCC)cc8)c(CN(C)Cc8ccccc8)n7c6=O)nn5)nn4)c(=O)n3c2CN(C)Cc2ccccc2)cc1
[1]
  IC50: > 10000 nM
[2]
  Activity: 64%

## CCOC(=O)c1cn(Cc2c(F)cccc2F)c2nc(-c3ccc(NC(=O)NCc4cn(CCn5cc(CNC(=O)Nc6ccc(-c7nc8n(Cc9c(F)cccc9F)cc(C(=O)OCC)c(=O)n8c7CN(C)Cc7ccccc7)cc6)nn5)nn4)cc3)c(CN(C)Cc3ccccc3)n2c1=O
[1]
  IC50: 1910 nM
[2]
  Activity: 68%

## CCNC(=O)Nc1ccc(-c2nc3n(Cc4c(F)cccc4F)cc(C(=O)OCC)c(=O)n3c2CN(CC(=O)NCc2cn(CCOCCn3cc(CNC(=O)CN(Cc4ccccc4)Cc4c(-c5ccc(NC(=O)NCC)cc5)nc5n(Cc6c(F)cccc6F)cc(C(=O)OCC)c(=O)n45)nn3)nn2)Cc2ccccc2)cc1
[1]
  IC50: 1550 nM
[2]
  Activity: 71%

## C#CCNC(=O)c1cn(Cc2c(F)cccc2F)c2nc(-c3ccc(NC(=O)NCC)cc3)c(CN(C)Cc3ccccc3)n2c1=O
[1]
  IC50: 7080 nM
[2]
  Activity: 85%
[3]
  Ki: 162 nM

## CCNC(=O)Nc1ccc(-c2nc3n(Cc4c(F)cccc4F)cc(C(=O)NCc4cn(CCOCCOCCOCCN=[N+]=[N-])nn4)c(=O)n3c2CN(C)Cc2ccccc2)cc1
[1]
  IC50: > 10000 nM
[2]
  Activity: 69%

## CCNC(=O)Nc1ccc(-c2nc3n(Cc4c(F)cccc4F)cc(C(=O)NCc4cn(CCOCCOCCOCCOCCn5cc(CNC(=O)c6cn(Cc7c(F)cccc7F)c7nc(-c8ccc(NC(=O)NCC)cc8)c(CN(C)Cc8ccccc8)n7c6=O)nn5)nn4)c(=O)n3c2CN(C)Cc2ccccc2)cc1
[1]
  IC50: > 10000 nM
[2]
  Activity: 85%

## CCNC(=O)Nc1ccc(-c2nc3n(Cc4c(F)cccc4F)cc(C(=O)NCc4cn(CCOCCOCCOCCn5cc(CNC(=O)c6cn(Cc7c(F)cccc7F)c7nc(-c8ccc(NC(=O)NCC)cc8)c(CN(C)Cc8ccccc8)n7c6=O)nn5)nn4)c(=O)n3c2CN(C)Cc2ccccc2)cc1
[1]
  IC50: > 10000 nM
[2]
  Activity: 86%

## CCNC(=O)Nc1ccc(-c2nc3n(Cc4c(F)cccc4F)cc(C(=O)OCC)c(=O)n3c2CN(C)Cc2ccccc2)cc1
[1]
  IC50: 70.8 nM
[2]
  Activity: 99%
[3]
  Ki: 4.79 nM

## CCNC(=O)Nc1ccc(-c2nc3n(Cc4c(F)cccc4F)cc(C(=O)NCc4cn(CCOCCN=[N+]=[N-])nn4)c(=O)n3c2CN(C)Cc2ccccc2)cc1
[1]
  IC50: > 10000 nM
[2]
  Activity: 68%

## CCNC(=O)Nc1ccc(-c2nc3n(Cc4c(F)cccc4F)cc(C(=O)NCc4cn(CCOCCOCCOCCOCCN=[N+]=[N-])nn4)c(=O)n3c2CN(C)Cc2ccccc2)cc1
[1]
  IC50: > 10000 nM
[2]
  Activity: 70%

## CCNC(=O)Nc1ccc(-c2nc3n(Cc4c(F)cccc4F)cc(C(=O)NCc4cn(CCOCCOCCN=[N+]=[N-])nn4)c(=O)n3c2CN(C)Cc2ccccc2)cc1
[1]
  IC50: > 10000 nM
[2]
  Activity: 81%

## CCNC(=O)Nc1ccc(-c2nc3n(Cc4c(F)cccc4F)cc(C(=O)OCC)c(=O)n3c2CN(CC(=O)NCc2cn(CCOCCOCCOCCOCCN=[N+]=[N-])nn2)Cc2ccccc2)cc1
[1]
  IC50: 832 nM
[2]
  Activity: 78%

## C#CCNC(=O)CN(Cc1ccccc1)Cc1c(-c2ccc(NC(=O)NCC)cc2)nc2n(Cc3c(F)cccc3F)cc(C(=O)OCC)c(=O)n12
[1]
  IC50: 1000 nM
[2]
  Activity: 98%
[3]
  Ki: 5.25 nM

## CCOC(=O)c1cn(Cc2c(F)cccc2F)c2nc(-c3ccc(NC(=O)NCc4cn(CCOCCOCCN=[N+]=[N-])nn4)cc3)c(CN(C)Cc3ccccc3)n2c1=O
[1]
  IC50: 2400 nM
[2]
  Activity: 84%

## CCNC(=O)Nc1ccc(-c2nc3n(Cc4c(F)cccc4F)cc(C(=O)OCC)c(=O)n3c2CN(CC(=O)NCc2cn(CCOCCOCCOCCOCCn3cc(CNC(=O)CN(Cc4ccccc4)Cc4c(-c5ccc(NC(=O)NCC)cc5)nc5n(Cc6c(F)cccc6F)cc(C(=O)OCC)c(=O)n45)nn3)nn2)Cc2ccccc2)cc1
[1]
  IC50: 309 nM
[2]
  Activity: 89%
[3]
  Ki: 195 nM

## CCOC(=O)c1cn(Cc2c(F)cccc2F)c2nc(-c3ccc(NC(=O)NCc4cn(CCOCCN=[N+]=[N-])nn4)cc3)c(CN(C)Cc3ccccc3)n2c1=O
[1]
  IC50: 3630 nM
[2]
  Activity: 85%

## CCNC(=O)Nc1ccc(-c2nc3n(Cc4c(F)cccc4F)cc(C(=O)OCC)c(=O)n3c2CN(CC(=O)NCc2cn(CCN=[N+]=[N-])nn2)Cc2ccccc2)cc1
[1]
  IC50: 724 nM
[2]
  Activity: 74%

## CCOC(=O)c1cn(Cc2c(F)cccc2F)c2nc(-c3ccc(NC(=O)NCc4cn(CCOCCOCCOCCn5cc(CNC(=O)Nc6ccc(-c7nc8n(Cc9c(F)cccc9F)cc(C(=O)OCC)c(=O)n8c7CN(C)Cc7ccccc7)cc6)nn5)nn4)cc3)c(CN(C)Cc3ccccc3)n2c1=O
[1]
  IC50: 355 nM
[2]
  Activity: 90%
[3]
  Ki: 29.5 nM

## CCNC(=O)Nc1ccc(-c2nc3n(Cc4c(F)cccc4F)cc(C(=O)NCc4cn(CCn5cc(CNC(=O)c6cn(Cc7c(F)cccc7F)c7nc(-c8ccc(NC(=O)NCC)cc8)c(CN(C)Cc8ccccc8)n7c6=O)nn5)nn4)c(=O)n3c2CN(C)Cc2ccccc2)cc1
[1]
  IC50: > 10000 nM
[2]
  Activity: 26%

## CCNC(=O)Nc1ccc(-c2nc3n(Cc4c(F)cccc4F)cc(C(=O)OCC)c(=O)n3c2CN(CC(=O)NCc2cn(CCOCCOCCn3cc(CNC(=O)CN(Cc4ccccc4)Cc4c(-c5ccc(NC(=O)NCC)cc5)nc5n(Cc6c(F)cccc6F)cc(C(=O)OCC)c(=O)n45)nn3)nn2)Cc2ccccc2)cc1
[1]
  IC50: 832 nM
[2]
  Activity: 84%
[3]
  Ki: 58.9 nM

## CCOC(=O)c1cn(Cc2c(F)cccc2F)c2nc(-c3ccc(NC(=O)NCc4cn(CCN=[N+]=[N-])nn4)cc3)c(CN(C)Cc3ccccc3)n2c1=O
[1]
  IC50: 2570 nM
[2]
  Activity: 76%
